This note sets out measurements from ChEMBL document CHEMBL4052683, “The discovery of benzoxazine sulfonamide inhibitors of NaV1.7: Tools that bridge efficacy and target engagement” (Bioorg Med Chem Lett, 2017).

Bounds are passed on as bounds.

Data set [1] in a line: Clearance in pooled human liver microsomes at 1 uM in presence of NADPH by LC-MS/MS method. The format is ADME, microsome. Conditions: read-out: CLH. On the technique in general: Liver microsomes are a subcellular fraction often used to study metabolism.
Data set [2] in a line: Apparent permeability in MDCK vector control cells at 5 uM. The following applies: dog.
Data set [3] can be described thus: Clearance in pooled rat liver microsomes at 1 uM in presence of NADPH by LC-MS/MS method. It counts as ADME, microsome. Conditions: read-out: CLH.
For data set [4], the species on record is Homo sapiens. As to the kind of experiment: Selectivity index, ratio of IC50 for human NaV1.5 expressed in […] cells to IC50 for human NaV1.7 expressed in HEK293 cells. The format is cell-based.
Data set [5] is described as follows: Clearance in rat at 0.5 mg/kg, iv by LC-MS/MS method. It counts as ADME, organism-based. Conditions: in vivo. Put shortly: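 Male rats got 0.5 mg/kg IV as a DMSO solution. Unbound clearance was taken as rat clearance divided by the unbound fraction from equilibrium dialysis.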
Data set [6] concerns Rattus norvegicus. In words: Unbound clearance in rat at 0.5 mg/kg, iv by LC-MS/MS method. The following applies: in vivo. It counts as ADME, organism-based. Put shortly:
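Male rats given 0.5 mg/kg intravenously as a solution in DMSO. Unbound clearance was calculated as rat clearance divided by unbound fraction, with unbound fraction determined by equilibrium dialysis.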

The target of data set [7] is T1, Sodium channel protein type 9 subunit alpha (Homo sapiens, UniProt Q15858). In words: Inhibition of human NaV1.7 expressed in HEK293 cells at holding potential of -125 mV with test potentials to -10 mV by whole cell voltage clamp method. The format is cell-based.
The target of data set [8] is Sodium channel protein type 5 subunit alpha (Homo sapiens, UniProt Q14524). As to the kind of experiment: Inhibition of human NaV1.5 expressed in […] cells at holding potential of -125 mV with test potentials to -10 mV by whole cell voltage clamp method. The format is cell-based.
Data set [9] addresses Sodium channel protein type 9 subunit alpha (Rattus norvegicus, UniProt O08562). In words: Inhibition of rat NaV1.7 by cell based whole cell voltage clamp method. In short, it runs like this: (§1)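 PatchXpress electrophysiology was run with a protocol giving about 20% channel inactivation. At least four concentrations at half-log spacing were applied one at a time, with washout, current recovery and holding voltage reset between each. Data were pooled from at least 10 cells, with 2–3 points per concentration, and fitted with a 4-parameter Hill curve to give one IC50.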

Data set [10] can be described thus: Dissociation constant, pKa of the compound. It counts as physicochemical.
The nature of data set [11]: Inhibition of cynomolgus monkey NaV1.7 by whole cell voltage clamp method. The following applies: Macaca fascicularis. In short, it runs like this:
as §1

The target in data set [12] is T1, Sodium channel protein type 9 subunit alpha. In words: Displacement of (P)-1-(30-chloro-2-fluoro-5,50-dimethoxy-[1,10biphenyl]-4-yl)-N-(isoxazol-3-yl)-2-oxo-1,2-dihydroquinoline-6-sulfonamide[50-methoxy-C3H3] from human NaV1.7 expressed in HEK293 cell membranes incubated for 1 hr by beta counting method. In short, it runs like this:
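Human NaV1.7 radioligand displacement using the tritiated 5'-methoxy-labelled dihydroquinoline sulfonamide ligand, which binds the VSDIV pocket.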

For data set [13], the target named is Sodium channel protein type 9 subunit alpha (Mus musculus, UniProt Q62205). In words: Inhibition of mouse NaV1.7 by whole cell voltage clamp method. Put shortly: as §1
Sodium channel protein type 9 subunit alpha (Mus musculus, UniProt Q62205), sequence (Q62205 whole entry): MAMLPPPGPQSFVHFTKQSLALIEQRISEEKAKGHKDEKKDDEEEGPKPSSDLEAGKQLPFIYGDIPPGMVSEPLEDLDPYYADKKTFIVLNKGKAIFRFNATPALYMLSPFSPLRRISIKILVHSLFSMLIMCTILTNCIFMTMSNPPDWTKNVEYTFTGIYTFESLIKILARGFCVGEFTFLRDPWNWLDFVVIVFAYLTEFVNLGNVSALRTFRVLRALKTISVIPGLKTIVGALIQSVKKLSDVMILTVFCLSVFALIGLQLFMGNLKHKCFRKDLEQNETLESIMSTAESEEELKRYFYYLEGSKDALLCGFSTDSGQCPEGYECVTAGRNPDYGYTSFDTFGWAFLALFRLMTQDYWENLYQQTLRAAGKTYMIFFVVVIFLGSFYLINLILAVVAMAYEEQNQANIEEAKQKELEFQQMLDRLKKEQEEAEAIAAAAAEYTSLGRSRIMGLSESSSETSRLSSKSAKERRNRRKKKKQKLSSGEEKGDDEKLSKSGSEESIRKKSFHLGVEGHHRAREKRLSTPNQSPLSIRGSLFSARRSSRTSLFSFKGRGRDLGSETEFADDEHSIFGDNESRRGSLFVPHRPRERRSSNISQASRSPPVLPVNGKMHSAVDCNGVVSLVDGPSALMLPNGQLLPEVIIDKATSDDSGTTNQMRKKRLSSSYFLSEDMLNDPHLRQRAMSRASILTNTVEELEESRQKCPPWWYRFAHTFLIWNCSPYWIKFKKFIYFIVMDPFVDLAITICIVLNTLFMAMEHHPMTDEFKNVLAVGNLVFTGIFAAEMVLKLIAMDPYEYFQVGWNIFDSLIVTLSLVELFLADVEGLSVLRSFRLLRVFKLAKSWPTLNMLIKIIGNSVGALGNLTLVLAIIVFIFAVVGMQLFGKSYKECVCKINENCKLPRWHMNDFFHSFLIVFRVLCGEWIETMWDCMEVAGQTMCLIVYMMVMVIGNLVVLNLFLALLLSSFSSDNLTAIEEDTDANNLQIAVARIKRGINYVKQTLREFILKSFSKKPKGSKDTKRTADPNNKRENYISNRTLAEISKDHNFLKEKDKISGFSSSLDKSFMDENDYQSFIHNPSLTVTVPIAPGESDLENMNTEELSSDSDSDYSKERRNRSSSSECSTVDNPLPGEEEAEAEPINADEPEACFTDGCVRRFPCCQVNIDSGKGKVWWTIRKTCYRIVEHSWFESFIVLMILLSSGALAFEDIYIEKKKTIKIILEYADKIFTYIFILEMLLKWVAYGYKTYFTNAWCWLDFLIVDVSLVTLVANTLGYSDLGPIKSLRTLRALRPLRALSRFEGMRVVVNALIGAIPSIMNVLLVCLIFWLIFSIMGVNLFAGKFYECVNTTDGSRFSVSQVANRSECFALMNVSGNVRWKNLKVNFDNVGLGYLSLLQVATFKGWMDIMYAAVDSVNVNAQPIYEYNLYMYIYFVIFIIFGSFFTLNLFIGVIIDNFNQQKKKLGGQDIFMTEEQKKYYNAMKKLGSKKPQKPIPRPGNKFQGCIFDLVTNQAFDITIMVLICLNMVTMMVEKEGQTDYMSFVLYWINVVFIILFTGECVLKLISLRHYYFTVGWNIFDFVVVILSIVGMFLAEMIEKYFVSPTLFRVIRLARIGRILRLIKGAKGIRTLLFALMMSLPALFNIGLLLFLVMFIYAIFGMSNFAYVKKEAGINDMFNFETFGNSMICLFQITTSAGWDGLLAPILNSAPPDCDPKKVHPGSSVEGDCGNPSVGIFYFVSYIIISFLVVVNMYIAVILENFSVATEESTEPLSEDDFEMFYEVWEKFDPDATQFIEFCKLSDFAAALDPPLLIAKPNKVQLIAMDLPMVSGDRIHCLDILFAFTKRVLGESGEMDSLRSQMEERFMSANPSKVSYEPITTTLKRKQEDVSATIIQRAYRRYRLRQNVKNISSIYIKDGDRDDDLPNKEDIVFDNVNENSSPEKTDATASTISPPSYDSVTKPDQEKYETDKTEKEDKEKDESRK

Sodium channel protein type 9 subunit alpha (Rattus norvegicus, UniProt O08562), sequence (O08562 whole entry): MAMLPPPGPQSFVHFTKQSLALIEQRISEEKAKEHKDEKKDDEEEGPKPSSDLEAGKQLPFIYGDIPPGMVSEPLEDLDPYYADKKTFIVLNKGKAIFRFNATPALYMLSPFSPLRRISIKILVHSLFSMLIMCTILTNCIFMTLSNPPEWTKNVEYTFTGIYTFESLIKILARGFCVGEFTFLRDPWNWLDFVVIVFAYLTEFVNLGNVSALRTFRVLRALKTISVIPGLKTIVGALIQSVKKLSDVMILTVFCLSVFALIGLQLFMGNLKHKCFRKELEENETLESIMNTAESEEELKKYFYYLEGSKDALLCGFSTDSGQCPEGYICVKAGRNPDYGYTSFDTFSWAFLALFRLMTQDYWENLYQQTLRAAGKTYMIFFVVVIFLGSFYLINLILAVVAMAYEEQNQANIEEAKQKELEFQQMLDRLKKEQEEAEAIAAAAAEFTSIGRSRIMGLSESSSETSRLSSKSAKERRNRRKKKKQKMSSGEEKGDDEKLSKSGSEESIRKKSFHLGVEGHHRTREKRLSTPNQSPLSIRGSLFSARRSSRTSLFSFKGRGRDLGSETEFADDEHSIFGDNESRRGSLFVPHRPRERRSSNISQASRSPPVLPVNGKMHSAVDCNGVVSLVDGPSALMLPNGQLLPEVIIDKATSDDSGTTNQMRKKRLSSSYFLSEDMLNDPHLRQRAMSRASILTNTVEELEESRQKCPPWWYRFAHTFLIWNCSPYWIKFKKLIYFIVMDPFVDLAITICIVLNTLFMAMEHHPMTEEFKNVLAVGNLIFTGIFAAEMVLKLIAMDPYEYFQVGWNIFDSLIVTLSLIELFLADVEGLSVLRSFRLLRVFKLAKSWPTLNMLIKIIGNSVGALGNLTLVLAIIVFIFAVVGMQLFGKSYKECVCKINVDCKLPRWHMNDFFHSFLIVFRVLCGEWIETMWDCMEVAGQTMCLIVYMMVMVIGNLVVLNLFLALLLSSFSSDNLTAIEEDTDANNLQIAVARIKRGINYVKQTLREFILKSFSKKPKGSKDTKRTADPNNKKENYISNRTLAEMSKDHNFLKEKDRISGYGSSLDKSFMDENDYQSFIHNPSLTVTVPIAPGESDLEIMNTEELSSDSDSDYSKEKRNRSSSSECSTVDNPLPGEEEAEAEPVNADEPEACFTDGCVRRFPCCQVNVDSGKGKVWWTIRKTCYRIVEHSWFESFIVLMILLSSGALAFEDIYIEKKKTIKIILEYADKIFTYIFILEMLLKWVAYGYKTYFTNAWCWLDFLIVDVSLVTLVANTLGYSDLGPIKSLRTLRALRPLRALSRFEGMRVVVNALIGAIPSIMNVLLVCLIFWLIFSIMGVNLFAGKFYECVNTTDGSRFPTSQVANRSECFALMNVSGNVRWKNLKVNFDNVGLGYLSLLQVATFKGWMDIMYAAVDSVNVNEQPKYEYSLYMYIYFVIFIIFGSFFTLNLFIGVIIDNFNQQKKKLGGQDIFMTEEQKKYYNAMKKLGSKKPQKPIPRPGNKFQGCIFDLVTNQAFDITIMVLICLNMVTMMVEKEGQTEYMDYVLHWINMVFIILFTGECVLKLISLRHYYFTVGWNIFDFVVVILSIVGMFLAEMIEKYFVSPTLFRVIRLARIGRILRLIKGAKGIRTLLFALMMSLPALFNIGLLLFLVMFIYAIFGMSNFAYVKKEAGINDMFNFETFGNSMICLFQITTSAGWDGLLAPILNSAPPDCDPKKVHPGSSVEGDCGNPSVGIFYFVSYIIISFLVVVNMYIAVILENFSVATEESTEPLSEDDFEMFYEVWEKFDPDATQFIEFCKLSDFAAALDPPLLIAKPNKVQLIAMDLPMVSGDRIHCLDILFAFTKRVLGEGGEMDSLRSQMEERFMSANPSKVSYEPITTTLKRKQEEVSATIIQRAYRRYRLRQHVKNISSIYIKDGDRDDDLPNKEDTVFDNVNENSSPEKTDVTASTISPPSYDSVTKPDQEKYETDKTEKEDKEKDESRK

As to `N#Cc1cc(C(F)(F)F)ccc1N1CCOc2cc(S(=O)(=O)Nc3ncco3)ccc21`, the results for the microsomal CLint at 1 µM in data set [1] and in data set [3] were 15 µL/min/mg and below 14 µL/min/mg, respectively. The Papp at 5 µM in data set [2] was 6.4 ×10⁻⁶ cm/s.

`COc1cc(C#N)ccc1N1CCOc2cc(S(=O)(=O)Nc3nccs3)ccc21`: the microsomal CLint at 1 µM in data set [1] turned out to be 36 µL/min/mg; in data set [3], 22 µL/min/mg. Besides, the Ratio IC50 in data set [4] stood at 56. The compound also showed a clearance in data set [5] of 14 mL/min/kg. Further, in data set [2], the Papp at 5 µM came out at 20 ×10⁻⁶ cm/s. In data set [6], this compound yielded a CL free of 883 mL/min/kg. The figures for the half-inhibitory concentration (IC50) in [7], in data set [8] and in data set [9] were 0.25 µM, 14 µM and 0.85 µM, respectively.

In the case of `N#Cc1cc(C(F)(F)F)ccc1N1CCOc2cc(S(=O)(=O)Nc3ccncn3)ccc21`, the microsomal CLint at 1 µM in [1] and in data set [3] was below 14 µL/min/mg in each case. In addition, the Ratio IC50 in [4] was 10. In data set [5], this compound had a clearance of 2.83 mL/min/kg. Besides, the Papp at 5 µM in [2] worked out at 9.7 ×10⁻⁶ cm/s. In data set [6], this compound came in with a CL free of 120 mL/min/kg. The same compound gave a pKa in data set [10] of 5.8. The figures for the IC50 in data set [8] and in data set [9] were 4.6 µM and 3 µM, respectively.

For `N#Cc1cc(C(F)(F)F)ccc1N1CCOc2cc(S(=O)(=O)Nc3nccs3)c(Cl)cc21`, the microsomal CLint at 1 µM came out at 22 µL/min/mg in data set [1] and 21 µL/min/mg in data set [3]. Moreover, the IC50 in [11] worked out at 0.3 µM; in [12], 0.02 µM; in data set [13], 0.1 µM; in data set [7] it was 0.39 µM; in data set [8] it was 0.61 µM; in data set [9] it was 0.05 µM. In data set [2], the Papp at 5 µM amounted to 27 ×10⁻⁶ cm/s.

`O=S(=O)(Nc1ccncn1)c1ccc2c(c1)OCCN2c1ccc(C(F)(F)F)cc1C1=CCNCC1`: the Ratio IC50 in data set [4] came out at 11. Also, the clearance in data set [5] is 43.3 mL/min/kg. The Papp at 5 µM in data set [2] came out at 1 ×10⁻⁶ cm/s. For the same compound, the CL free in data set [6] stood at 233 mL/min/kg. The figures for the IC50 in [8] and in data set [9] were 1.5 µM and above 30 µM, respectively.

As to `COc1cc(F)ccc1N1CCOc2cc(S(=O)(=O)Nc3nccs3)ccc21`, the results for the microsomal CLint at 1 µM in data set [1] and in data set [3] were 110 µL/min/mg and above 399 µL/min/mg, respectively. Moreover, the Ratio IC50 in [4] is above 100. In addition, the Papp at 5 µM in data set [2] was determined as 36 ×10⁻⁶ cm/s. For the same compound, the values for the IC50 in data set [7], in [8] and in data set [9] were 0.28 µM, above 30 µM and 0.88 µM, respectively.

As to `COc1ccccc1N1CCOc2cc(S(=O)(=O)Nc3nccs3)ccc21`, the microsomal CLint at 1 µM in [1] worked out at 68 µL/min/mg; in data set [3], 297 µL/min/mg. The Ratio IC50 in data set [4] is above 79. The Papp at 5 µM in data set [2] was 28 ×10⁻⁶ cm/s. The half-inhibitory concentration (IC50) in data set [8] was above 30 µM; in [9] it was 1.6 µM.

For the compound `N#Cc1cc(C(F)(F)F)ccc1N1CCOc2cc(S(=O)(=O)Nc3ccno3)ccc21`, the microsomal CLint at 1 µM is 32 µL/min/mg in data set [1] and below 14 µL/min/mg in [3]. Also, in [2], the Papp at 5 µM is below 1 ×10⁻⁶ cm/s.

With `N#Cc1cc(C(F)(F)F)ccc1N1CCOc2cc(S(=O)(=O)Nc3cscn3)ccc21`, the figures for the microsomal CLint at 1 µM in data set [1] and in data set [3] were 55 µL/min/mg and below 14 µL/min/mg, respectively. The Papp at 5 µM in data set [2] stood at 39 ×10⁻⁶ cm/s.

As to `Cn1nccc1-c1ccccc1Oc1ccc(S(=O)(=O)Nc2nccs2)cc1C#N`, the IC50 was determined as 0.02 µM in data set [11], 0.13 µM in data set [13] and 4.2 µM in data set [9].

On to `N#Cc1cc(C(F)(F)F)ccc1N1CCOc2c1ccc(S(=O)(=O)Nc1nccs1)c2F`, for which the microsomal CLint at 1 µM in [1] and in [3] was below 14 µL/min/mg in each case. In addition, the Papp at 5 µM in [2] came to 38 ×10⁻⁶ cm/s. The IC50 in data set [8] is 2.1 µM; in data set [9], 1.7 µM.

On to `N#Cc1cc(C(F)(F)F)ccc1N1CCOc2cc(S(=O)(=O)Nc3ncns3)ccc21`, for which the microsomal CLint at 1 µM in [1] was below 14 µL/min/mg; in [3], 34 µL/min/mg. In data set [5], this compound gave a clearance of 10.7 mL/min/kg. In addition, the IC50 is 0.021 µM in data set [12] and 0.09 µM in data set [7]. Moreover, the Papp at 5 µM in [2] came to 1.6 ×10⁻⁶ cm/s. In [6], this compound gave a CL free of 1180 mL/min/kg. The pKa in data set [10] came to 3.8.

In the case of `COc1cc(C(F)(F)F)ccc1N1CCOc2cc(S(=O)(=O)Nc3nccs3)ccc21`, the microsomal CLint at 1 µM in data set [1] was 30 µL/min/mg; in data set [3], 53 µL/min/mg. Also, the CL free in data set [6] worked out at 667 mL/min/kg. This compound yielded an IC50 in data set [9] of 0.39 µM.

For the compound `N#Cc1cc(C(F)(F)F)ccc1N1CCOc2cc(S(=O)(=O)Nc3nccs3)ccc21`, the microsomal CLint at 1 µM in data set [1] and in data set [3] was below 14 µL/min/mg each time. Also, the Ratio IC50 in data set [4] stood at 8. This compound also had a clearance in data set [5] of 5.5 mL/min/kg. Further, the apparent permeability coefficient (Papp) at 5 µM in data set [2] is 22 ×10⁻⁶ cm/s. The compound also registered a CL free in data set [6] of 517 mL/min/kg. Moreover, in [10], the pKa came out at 7. Further, the IC50 was determined as 1.5 µM in [8] and 1.1 µM in data set [9].

Turning to `N#Cc1cc(C(F)(F)F)ccc1N1CCOc2cc(S(=O)(=O)Nc3nccs3)cc(F)c21`, the microsomal CLint at 1 µM in data set [1] and in data set [3] was below 14 µL/min/mg each time. For the same compound, the Papp at 5 µM in [2] amounted to 26 ×10⁻⁶ cm/s. For the same compound, the values for the IC50 in [8] and in data set [9] were 0.65 µM and 0.56 µM, respectively.

Take `O=S(=O)(Nc1ccncn1)c1ccc2c(-c3ccc(C(F)(F)F)cc3C3=CCNCC3)cccc2c1`: the Ratio IC50 in data set [4] was above 330. The clearance in data set [5] is 28.3 mL/min/kg. For the same compound, the IC50 was 0.1 µM in data set [11]; 4.3 µM in data set [13]; 0.09 µM in [7]; above 30 µM in data set [8]; above 30 µM in [9]. In addition, in data set [2], the apparent permeability (Papp) at 5 µM worked out at 1.3 ×10⁻⁶ cm/s. Further, in [6], the CL free was found to be 667 mL/min/kg.

In general, Papp refers to a coefficient for how fast a substance crosses the barrier. Broadly, the clearance is a measure of how efficiently the substance is removed, as volume per time. The IC50 is the concentration that gives 50% inhibition. Broadly, the pKa is the pH at which an ionisable group is half protonated.
